Laboratory results published in ChEMBL document CHEMBL4024760, “Specific Inhibition of Bacterial β-Glucuronidase by Pyrazolo[4,3-c]quinoline Derivatives via a pH-Dependent Manner To Suppress Chemotherapy-Induced Intestinal Toxicity” (J Med Chem, 2017).

How the values were obtained:
Escherichia coli [1] = experiment: Inhibition of N-terminal His-tagged Escherichia coli beta-glucuronidase expressed in Escherichia coli BL21 (DE3) assessed as residual activity using pNPG as substrate at 10 uM preincubated for 30 mins followed by substrate addition measured after 1 hr relative to control
In short: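 Purified E. coli βG (20 ng) preincubated with 10 μM compound for 30 min at 37 °C in PBS pH 7.5 with 10% DMSO and 0.05% BSA. pNPG (20 mM stock) then added for 1 h, quenched with 2 N NaOH, and read at OD405. Result given as % activity versus a 10% DMSO control; n = 3.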

beta-glucuronidase = target: T1, beta-glucuronidase (Homo sapiens, UniProt P08236); experiment: Inhibition of N-terminal His-tagged human beta-glucuronidase expressed in Escherichia coli BL21 (DE3) assessed as residual activity using pNPG as substrate at 10 uM preincubated for 30 mins followed by substrate addition measured after 1 hr relative to control; settings: probe pNPG, read-out: Activity
T1 sequence (P08236 whole entry): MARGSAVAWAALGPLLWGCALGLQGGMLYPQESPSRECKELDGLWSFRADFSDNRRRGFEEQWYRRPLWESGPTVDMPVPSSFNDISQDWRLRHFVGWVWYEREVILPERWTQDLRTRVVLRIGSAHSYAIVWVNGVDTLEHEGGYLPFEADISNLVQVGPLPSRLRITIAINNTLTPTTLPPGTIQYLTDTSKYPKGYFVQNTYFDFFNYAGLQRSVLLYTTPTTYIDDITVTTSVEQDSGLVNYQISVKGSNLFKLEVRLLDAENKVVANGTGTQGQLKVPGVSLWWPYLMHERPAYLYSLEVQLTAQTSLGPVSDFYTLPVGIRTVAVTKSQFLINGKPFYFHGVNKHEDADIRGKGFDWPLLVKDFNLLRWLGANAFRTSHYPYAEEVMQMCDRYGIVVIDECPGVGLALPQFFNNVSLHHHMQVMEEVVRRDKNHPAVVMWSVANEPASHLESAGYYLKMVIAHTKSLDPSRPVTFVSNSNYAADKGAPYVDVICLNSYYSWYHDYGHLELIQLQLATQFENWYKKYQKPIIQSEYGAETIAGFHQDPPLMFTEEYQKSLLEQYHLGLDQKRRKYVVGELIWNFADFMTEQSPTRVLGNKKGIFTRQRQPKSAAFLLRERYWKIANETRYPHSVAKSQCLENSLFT

[2] = Inhibition of N-terminal His-tagged Escherichia coli beta-glucuronidase expressed in Escherichia coli BL21 (DE3) using pNPG as substrate preincubated for 30 mins followed by substrate addition measured after 1 hr
In short: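 Purified E. coli βG (20 ng) preincubated 30 min at 37 °C with compound (0.64–10 000 nM) in PBS pH 7.5 containing 10% DMSO and 0.05% BSA. pNPG (20 mM stock) then added for 1 h, quenched with 2 N NaOH, and pNP read at 405 nm. IC50 derived from a four-parameter curve fit; SD of n = 3.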

Escherichia coli [3] = experiment: Toxicity against Escherichia coli BL21(DE3) assessed as effect on cell growth at 100 uM after 6 hrs
In short: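 BL21(DE3) E. coli (diluted to OD600 0.1 in LB after overnight growth) incubated with compound at a final 100 μM, shaking at 37 °C for 6 h. Growth measured by OD600; viability given as % of the untreated control.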

[4] = test system: Escherichia coli BL21(DE3); experiment: Inhibition of beta-glucuronidase in Escherichia coli BL21 (DE3) using pNPG as substrate at 50 uM preincubated for 30 mins followed by substrate addition measured after 1 hr relative to control
In short: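 BL21(DE3) E. coli grown overnight and diluted to OD600 0.1 in LB. Cells treated with compound (50, 10 or 2 μM) for 30 min at 37 °C, then pNPG (40 mM stock) added for 1 h. Cells pelleted at 6000g; supernatant quenched with NaOH and read at OD405. Activity given as % of a 1% DMSO control.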

Activity (Escherichia coli [1]) [%] | activity at 1 h, 10 µM (beta-glucuronidase) [%] | IC50 [2] [nM] | inhibition [4] [%] | Structure (SMILES) | Activity (Escherichia coli [3])
14.9 | 94.1 | 308 | – | Nc1n[nH]c2c1c(Nc1cccc(Cl)c1)nc1ccccc12 | –
14.8 | 93.6 | 673 | – | Cc1ccccc1Nc1nc2ccccc2c2[nH]nc(N)c12 | –
112 | 99 | – | – | Fc1ccc2nc(/C=N/NC3=NCCN3)ccc2c1 | –
112 | 80.2 | – | – | CN(C)CCCN1C(=O)S/C(=C/c2ccc3cc(F)ccc3n2)C1=O | –
112 | 85.4 | – | – | COc1ccc(-c2nc3c4ccoc4c4ccccc4c3[nH]2)cc1 | –
107 | 96.5 | – | – | O=C1S/C(=C/c2ccc3cc(F)ccc3n2)C(=O)N1CCN1CCCCC1 | –
6.8 | 85.7 | 24.7 | – | Cc1ccc(Nc2nc3c(C)cccc3c3[nH]nc(N)c23)cc1 | –
4.57 | 98.8 | 34.8 | > 80 | Nc1n[nH]c2c1c(Nc1ccc(Cl)cc1)nc1ccccc12 | Toxic
2.33 | 106 | – | – | Nc1n[nH]c2c1c(Nc1ccccc1)nc1ccccc12 | –
114 | 89.5 | – | – | COc1ccc(-c2cc3ccccc3nc2C2CC(c3cc(OC)c(OC)c(OC)c3)=NN2C(N)=S)cc1 (centres undefined) | –
80.7 | 86.5 | > 10000 | – | Cc1cccc(Nc2nc3ccccc3c3[nH]nc(N)c23)c1 | –
99.1 | 84.6 | – | – | COc1ccc(-c2cc3cc(F)ccc3nc2/C=C2\SC(=O)NC2=O)cc1 | –
111 | 87.9 | – | – | CCOC(=O)CN1C(=O)S/C(=C/c2ccc3cc(F)ccc3n2)C1=O | –
112 | 78.5 | – | – | NC(=S)N/N=C/c1ccc2cc(F)ccc2n1 | –
6 | 78.3 | 884 | – | Nc1n[nH]c2c1c(Nc1cccc(O)c1)nc1ccccc12 | –
99.3 | 79.4 | – | – | Nc1n[nH]c2c1cnc1ccccc12 | –
46.5 | 90.9 | 9200 | – | Nc1n[nH]c2c1c(Nc1ccc([N+](=O)[O-])cc1)nc1ccccc12 | –
73.5 | 79.8 | – | – | Cc1cc2c(n1CCCN(C)CCCn1c(C)cc3c1C(=O)c1ccccc1C3=O)C(=O)c1ccccc1C2=O | –
109 | 85.9 | – | – | O=C(O)CN1C(=O)S/C(=C/c2ccc3cc(F)ccc3n2)C1=O | –
113 | 88.9 | – | – | Fc1ccc(-c2cc(-c3ccc4cc(F)ccc4n3)n(-c3ccccc3)n2)cc1 | –
8.67 | 106 | 626 | – | Nc1n[nH]c2c1c(Nc1ccc(O)cc1)nc1ccccc12 | –
87.4 | 86.9 | – | – | CCN(CC)CCNC(=O)c1ccc(/N=C2/c3ccccc3C(=O)c3c2ccn3Cc2ccccc2)cc1 | –
34.1 | 92.4 | – | – | COc1cc(/C=C2\CN(C(=O)CN(C)C)C/C(=C\c3cc(OC)c(OC)c(OC)c3)C2=O)cc(OC)c1OC | –
12.1 | 97.9 | 55.3 | > 80 | Cc1ccc(Nc2nc3ccc(Br)cc3c3[nH]nc(N)c23)cc1 | Toxic

Activity (Escherichia coli [1]) [%] | activity at 1 h, 10 µM (beta-glucuronidase) [%] | IC50 [2] [nM] | inhibition [4] [%] | Structure (SMILES) | Activity (Escherichia coli [3])
114 | 82.2 | – | – | Fc1ccc(-c2cc(-c3ccc4cc(F)ccc4n3)nn2-c2ccccc2)cc1 | –
6.35 | 88.2 | 55.6 | > 80 | Nc1n[nH]c2c1c(Nc1ccc(Cl)cc1)nc1ccc(Cl)cc12 | Toxic
10.3 | 79.8 | 281 | – | Nc1n[nH]c2c1c(Nc1ccccc1Cl)nc1ccccc12 | –
9.04 | 88.3 | 238 | – | Cc1cccc2c1nc(Nc1ccc(Cl)cc1)c1c(N)n[nH]c12 | –
115 | 88.9 | – | – | O=C1NC(=O)/C(=C\c2ccc3cc(F)ccc3n2)S1 | –
111 | 107 | – | – | COc1cc(/C=C2\CNC/C(=C\c3cc(OC)c(OC)c(OC)c3)C2=O)cc(OC)c1OC | –
112 | 85.4 | – | – | COc1cc(C(=O)C2CC2c2ccc3ccccc3n2)cc(OC)c1OC (centres undefined) | –
111 | 82.7 | – | – | c1ccc2c(c1)c1nonc1c1ccoc21 | –
6 | 83.4 | 133 | – | CC(=O)c1ccc(Nc2nc3ccccc3c3[nH]nc(N)c23)cc1 | –
102 | 80.5 | – | – | CCOc1nc2ccccc2c2[nH]nc(N)c12 | –
12 | 85.6 | 613 | – | Nc1n[nH]c2c1c(Nc1ccccc1O)nc1ccccc12 | –
16.4 | 107 | 18 | > 80 | Nc1n[nH]c2c1c(Nc1ccc(Cl)cc1)nc1ccc(Br)cc12 | Toxic
11.3 | 62.2 | 598 | – | Nc1ccc(Nc2nc3ccccc3c3[nH]nc(N)c23)cc1 | –
6.78 | 92.8 | 29.6 | – | Nc1n[nH]c2c1c(Nc1ccc(Cl)cc1)nc1cc(F)ccc12 | –
99.2 | 102 | – | – | O=C1S/C(=C/c2ccc3cc(F)ccc3n2)C(=O)N1CCN1CCCC1 | –
86.3 | 83.9 | – | – | Nc1n[nH]c2c1c(N)nc1ccccc12 | –
19 | 102 | 154 | – | Nc1n[nH]c2c1c(Nc1ccc(C(=O)O)cc1)nc1ccccc12 | –
101 | 108 | – | – | CCOC(=O)CSc1nc2ccccc2c2sc(C(=O)OCC)c(N)c12 | –
5.66 | 101 | 98.2 | – | Nc1n[nH]c2c1c(Nc1ccc(C(F)(F)F)cc1)nc1ccccc12 | –
6.13 | 91.5 | 14.4 | > 80 | Cc1ccc(Nc2nc3ccc(Cl)cc3c3[nH]nc(N)c23)cc1 | Toxic
74.9 | 80.6 | – | – | O=C1c2ccccc2-c2c(N3CCC(O)CC3)nc3ccccc3c21 | –
104 | 86.8 | – | – | CNC(=S)N/N=C1\C(=O)c2ccccc2-c2occc21 | –
99 | 83 | – | – | Nc1n[nH]c2c1c(O)nc1ccccc12 | –
6.84 | 91.5 | 38.1 | > 80 | Cc1ccc(Nc2nc3cc(F)ccc3c3[nH]nc(N)c23)cc1 | Toxic

Structure (SMILES) | Activity (Escherichia coli [1]) [%] | activity at 1 h, 10 µM (beta-glucuronidase) [%] | IC50 [2] [nM] | inhibition [4] [%] | Activity (Escherichia coli [3])
CCOc1ccc(NC(=S)N(CCO)Cc2cc3cc(C)cc(C)c3[nH]c2=O)cc1 | 8.83 | – | 846 | – | –
O=C(O)[C@@H](O)[C@H]1OC(=O)[C@H](O)[C@H]1O [D-SACCHARIC ACID 1,4-LACTONE] | 75.7 | 33.5 | > 10000 | – | –
